Series [1] deals with Mus musculus. In words: Toxicity in Balb/c mouse implanted with mouse 4T1.2 cells assessed as body weight loss at 3 mg/kg, iv encapsulated within cucurbit[8]uril administered twice weekly for 2 weeks. The format is organism-based. The conditions noted are these: in vivo, 336 h. The gist of the method:
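Mice bore orthotopic 4T1.2 mammary fat pad tumors, with treatment begun on day 8. Dosing was iv twice weekly for 2 weeks at 2 mg/kg mitoxantrone plus 3 mg/kg Q[8], in saline vehicle. Body weight was monitored. Culling at >20% weight loss, tumor >1500 mm3, or metastatic distress.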

In series [2] the test system is 4T1.2. Kind of series: Antitumor activity against mouse 4T1.2 cells implanted in Balb/c mouse assessed as mouse survival time at 3 mg/kg, iv encapsulated within cucurbit[8]uril administered twice weekly for 2 weeks measured up to 33 days. The format is functional. The gist of the method: (§1)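 Female Balb/c mice given 1 × 10^5 4T1.2 cells into the fourth mammary fat pad. Treatment started on day 8 once tumours were palpable: 2 mg/kg mitoxantrone-equivalent (complex formulation also 3 mg/kg Q[8]) or 0.9% saline vehicle, by tail-vein iv, twice weekly for 2 weeks. Monitored to day 33. Culled at >20% weight loss, tumour >1500 mm3 or metastatic distress. Kaplan–Meier analysis with log-rank test.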

Series [3] has as its system Mus musculus. In words: Toxicity in Balb/c mouse assessed as body weight loss at 2 mg/kg, iv administered twice weekly for 2 weeks relative to control. As to conditions: in vivo, 336 h. Format: organism-based. The gist of the method: (§2)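 Non-tumor-bearing female Balb/c mice (9 weeks old), four per group, were dosed iv by tail vein on days 0, 3, 7 and 10. Dose was 2 mg/kg as mitoxantrone (complex adds 3 mg/kg Q[8]) in 0.9% saline vehicle. Body weight was recorded daily and expressed as mean change from baseline.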

Series [4] deals with 4T1.2. Kind of series: Growth inhibition of mouse 4T1.2 cells up to 20000 nM encapsulated within cucurbit[8]uril after 48 hrs by MTT assay. Format: functional, cell-based.
A short description of series [5]: Drug uptake in mouse 4T1.2 cell at 5 uM encapsulated within cucurbit[8]uril after 4 hrs by laser scanning confocal microscopic method.
Series [6] relates to 4T1.2. Kind of series: Antitumor activity against mouse 4T1.2 cells implanted in Balb/c mouse assessed as mouse survival rate at 2 mg/kg, iv administered twice weekly for 2 weeks measured up to 33 days (rvb = 30%). Format: functional. The conditions noted are these: 4T1.2, iv. The gist of the method: as §1
Series [7] in a line: Drug uptake in mouse 4T1.2 cell at 5 uM after 4 hrs by laser scanning confocal microscopic method.
Series [8] relates to Mus musculus. In words: Toxicity in Balb/c mouse assessed as body weight loss at 3 mg/kg, iv encapsulated within cucurbit[8]uril administered twice weekly for 2 weeks. As to conditions: in vivo, 336 h. Format: organism-based. The gist of the method: as §2
For series [9], the system named is 4T1.2. In words: Antitumor activity against mouse 4T1.2 cells implanted in Balb/c mouse assessed as tumor growth inhibition at 3 mg/kg, iv encapsulated within cucurbit[8]uril administered twice weekly for 2 weeks. Format: functional, organism-based. In outline:
(§3)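 Female Balb/c mice given 1 × 105 4T1.2 cells into the fourth mammary fat pad. Dosing started once tumors were palpable on day 8. Dosed iv by tail vein twice weekly for 2 weeks, 2 mg/kg as mitoxantrone (complex adds 3 mg/kg Q[8]), in 0.9% saline vehicle. Primary tumors measured with digital calipers. Groups n = 10–11. One-way ANOVA against vehicle.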

The nature of series [10]: Drug uptake in mouse 4T1.2 cell lysosomes at 5 uM encapsulated within cucurbit[8]uril after 20 mins by LysoTracker Green staining based laser scanning confocal microscopic method. The format is ADME, Lysosome.
In series [11] the test system is 4T1.2. In words: Growth inhibition of mouse 4T1.2 cells up to 20000 nM after 48 hrs by MTT assay. The format is functional, cell-based.
The test system of series [12] is 4T1.2. In words: Antitumor activity against mouse 4T1.2 cells implanted in Balb/c mouse assessed as tumor growth inhibition at 2 mg/kg, iv administered twice weekly for 2 weeks. Format: functional, organism-based. In outline:
as §3

Activity calls are given as the source filed them. The calls are words filed in the database; no cut-off is given here.

Consider `O=C1c2c(O)ccc(O)c2C(=O)c2c(NCCNCCO)ccc(NCCNCCO)c21` [MITOXANTRONE], for which the Activity entry in [1] is “Non-Toxic”; in [3], 15%; in series [8] it was “Non-Toxic”. For the same compound, the Survival in [2] was found to be 26 days. Also, the “growth inhibition (GI)” value in series [4] and in [11] was “Active” in each case. Further, the Drug uptake result in series [5], in [7] and in [10] was “Active” in each case. The survival at 2 mg/kg in [6] is 60%. Moreover, the TGI result in series [9] and in series [12] was “Active” throughout.

The values above are taken from ChEMBL document CHEMBL3994676, “Encapsulation of Mitoxantrone within Cucurbit[8]uril Decreases Toxicity and Enhances Survival in a Mouse Model of Cancer” (ACS Med Chem Lett, 2017).
